Blank lines part the entries; values can stand above or below the compound they belong to. Peptide text beside a SMILES is read from it.
How the values were obtained:
[1] = species on record: Homo sapiens; experiment: Relative affinity for PMN receptor (n=3); type: functional
How it was run: (§1)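 Competition binding on freshly isolated intact human PMNs (0.25 × 10⁶) with 20 pM [¹²⁵I]C5a plus unlabeled C5a or peptide. Buffer is 50 mM HEPES, 1 mM CaCl₂, 5 mM MgCl₂, 0.5% BSA. Incubation 60 min at 4 °C, then filtration, ice-cold washes and gamma counting, triplicates. Nonspecific binding defined with 1 mM peptide or 100 nM C5a. Relative affinity = antilog[−(log IC50 C5a − log IC50 peptide)] × 100. The potency/binding ratio is EC50 divided by the binding IC50.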

[2] = (§2) Ratio of concentration agonist potency (EC50) to concentration inhibiting [125I]C5a binding (n=3); how it was run: as §1
[3] = species on record: Homo sapiens; experiment: Tested for inhibition of binding of [125I]-C5a to intact human polymorphonuclear cells (PMN) (n=3); type: functional; how it was run: as §1
[4] = species on record: Homo sapiens; experiment: Maximum efficacy relative to C5a (100%) for human polymorphonuclear cells (PMN) was determined (n=5); type: functional
How it was run: (§3)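 Human PMNs pretreated with cytochalasin B (5 μg/mL, 10 min, 37 °C), then 10⁶ cells stimulated for 60 min at 37 °C. β-Glucuronidase in the supernatant is assayed with 0.01 M p-nitrophenyl β-D-glucuronide (0.1 M acetate, pH 4, 18 h) in triplicate. Reaction stopped with glycine pH 10 and read at 415 nm. pD2 is taken from dose–response curves against the C5a EC50. Efficacy is given relative to C5a maximum (100%).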

[5] = species on record: Homo sapiens; experiment: Relative potency of peptide to stimulate beta-glucuronidase release from human polymorphonuclear cells (PMN) (n=5); type: functional; how it was run: as §3
[6] = species on record: Homo sapiens; experiment: Tested for the ability to stimulate beta-glucuronidase release from human polymorphonuclear cells (PMN) (n=5); type: functional; how it was run: as §3
[7] = species on record: Homo sapiens; experiment: Log potency ratio [pD2(C5a)-pD2(peptide)] was determined in human polymorphonuclear cells (PMN) (n=5); type: functional; how it was run: as §3
[8] = species on record: Homo sapiens; experiment: Relative potency of peptide for human fetal artery was determined; type: functional
How it was run: (§4)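 Human fetal artery smooth muscle contraction; full dose–response curves for recombinant human C5a or each peptide in the same tissue preparation. EC50 is the concentration giving 50% of the maximal response, read relative to the C5a maximum. pD2 = −log EC50 (M), averaged per peptide ± SE. Log potency ratio pD2(C5a) − pD2(peptide) is computed within each experiment. Relative potency = antilog(−Δ) × 100.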

[9] = species on record: Homo sapiens; experiment: Effective concentration to induce smooth muscle contraction in human fetal artery; type: functional; conditions: Muscle tissue; how it was run: as §4
[10] = Selectivity of peptide was determined from antilog[pD2(fetal artery)-pD2 (PMN enzyme release)] (n=35); type: functional
How it was run: (§5)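 Selectivity = antilog[pD2(fetal artery) − pD2(PMN β-glucuronidase release)]. pD2 values come from full dose–response curves in each assay, each generated alongside C5a.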

[11] = species on record: Homo sapiens; experiment: Spasmogenic activity was measured by the ability to induce smooth muscle contraction in human fetal artery; type: functional, Muscle tissue; how it was run: as §4
[12] = species on record: Homo sapiens; experiment: Log potency ratio [pD2(C5a)-pD2(peptide)] was determined in human fetal artery; type: functional; how it was run: as §4
[13] = species on record: Homo sapiens; experiment: Effective concentration to stimulate beta-glucuronidase release from human polymorphonuclear cells (PMN) (n=5); type: functional; how it was run: as §3
[14] = species on record: Homo sapiens; experiment: Tested for the ability to stimulate beta-glucuronidase release from human polymorphonuclear cells (PMN) (n=6); type: functional; how it was run: as §3
[15] = species on record: Homo sapiens; experiment: Effective concentration to stimulate beta-glucuronidase release from human polymorphonuclear cells (PMN) (n=6); type: functional; how it was run: as §3
[16] = species on record: Homo sapiens; experiment: Relative potency of peptide to stimulate beta-glucuronidase release from human polymorphonuclear cells (PMN) (n=6); type: functional; how it was run: as §3
[17] = species on record: Homo sapiens; experiment: Selectivity of peptide was determined from antilog [pD2(fetal artery)-pD2 (PMN enzyme release)] (n=28); type: functional; how it was run: as §5
[18] = species on record: Homo sapiens; experiment: Tested for inhibition of binding of [125I]C5a to intact human polymorphonuclear cells (PMN) (n=3); type: functional; how it was run: as §1
[19] = species on record: Homo sapiens; experiment: Maximum efficacy relative to C5a (100%) for human polymorphonuclear cells (PMN) was determined (n=6); type: functional; how it was run: as §3
[20] = species on record: Homo sapiens; experiment: Log potency ratio [log IC50(C5a)-log IC50(peptide)] was determined in human polymorphonuclear cells (PMN) (n=3); type: functional; how it was run: as §1
[21] = species on record: Homo sapiens; experiment: Log potency ratio [pD2(C5a)-pD2(peptide)] was determined in human polymorphonuclear cells (PMN) (n=6); type: functional; how it was run: as §3
[22] = species on record: Homo sapiens; experiment: as §2; type: functional; how it was run: as §1
[23] = species on record: Homo sapiens; experiment: Log potency ratio [pD2(C5a)-pD2(peptide)] was determined in human polymorphonuclear cells (PMN) (n=3); type: functional; how it was run: as §3
[24] = species on record: Homo sapiens; experiment: Maximum efficacy relative to C5a (100%) for human polymorphonuclear cells (PMN) was determined (n=3); type: functional; how it was run: as §3
[25] = Selectivity of peptide was determined from antilog[pD2(fetal artery)-pD2 (PMN enzyme release)] (n=12); type: functional; how it was run: as §5
[26] = species on record: Homo sapiens; experiment: Tested for the ability to stimulate beta-glucuronidase release from human polymorphonuclear cells (PMN) (n=3); type: functional; how it was run: as §3
[27] = species on record: Homo sapiens; experiment: Relative potency of peptide to stimulate beta-glucuronidase release from human polymorphonuclear cells (PMN) (n=3); type: functional; how it was run: as §3
[28] = species on record: Homo sapiens; experiment: Effective concentration to stimulate beta-glucuronidase release from human polymorphonuclear cells (PMN) (n=3); type: functional; how it was run: as §3
[29] = species on record: Homo sapiens; experiment: Maximum efficacy relative to C5a (100%) for human polymorphonuclear cells (PMN) was determined (n=4); type: functional; how it was run: as §3
[30] = species on record: Homo sapiens; experiment: Log potency ratio [pD2(C5a)-pD2(peptide)] was determined in human polymorphonuclear cells (PMN) (n=4); type: functional; how it was run: as §3
[31] = species on record: Homo sapiens; experiment: Tested for the ability to stimulate beta-glucuronidase release from human polymorphonuclear cells (PMN) (n=4); type: functional; how it was run: as §3
[32] = Selectivity of peptide was determined from antilog[pD2(fetal artery)-pD2 (PMN enzyme release)] (n=8); type: functional; how it was run: as §5
[33] = species on record: Homo sapiens; experiment: Relative potency of peptide to stimulate beta-glucuronidase release from human polymorphonuclear cells (PMN) (n=4); type: functional; how it was run: as §3

- Ratio [2]: 72
- IC50 [3]: 1.3 µM
- EC50 [9]: 9.6 µM
- EC50 [13]: 92 µM
Structure (SMILES): CSCC[C@H](NC(=O)[C@H](CC(=O)O)NC(=O)[C@H](CCCCN)NC(=O)[C@H](Cc1ccccc1)NC(=O)[C@H](CO)NC(=O)[C@@H](N)Cc1ccc(O)cc1)C(=O)N[C@@H](CCC(N)=O)C(=O)N[C@@H](CC(C)C)C(=O)NCC(=O)N[C@@H](CCCN=C(N)N)C(=O)O (H-YSFKDMQLGR-OH)
- C5a affinity [1]: 0.022%
- C5a max [4]: 87%
- Potency [5]: 0.04%
- pD2 [6]: 4.04
- Mean log concentration ratio [7]: 3.42
- Potency [8]: 0.1%
- Selectivity [10]: 8.3
- pD2 [11]: 4.96
- Mean log concentration ratio [12]: 3

- EC50 [15]: 72 µM
- EC50 [9]: 0.5 µM
- IC50 [18]: 3.7 µM
Structure (SMILES): CSCC[C@H](NC(=O)[C@H](CC(=O)O)NC(=O)[C@H](CCCCN)NC(=O)[C@H](Cc1ccccc1)NC(=O)[C@H](CO)NC(=O)[C@@H](N)Cc1ccc(O)cc1)C(=O)N1CCC[C@H]1C(=O)N[C@@H](CC(C)C)C(=O)N[C@H](C)C(=O)N[C@@H](CCCN=C(N)N)C(=O)O
- C5a affinity [1]: 0.007%
- pD2 [14]: 4.14
- Potency [16]: 0.04%
- Potency [8]: 2.2%
- pD2 [11]: 6.32
- Selectivity [17]: 151
- Mean log concentration ratio [12]: 1.66
- C5a max [19]: 174%
- Mean log concentration ratio [20]: 4.13
- Mean log concentration ratio [21]: 3.35
- Ratio [22]: 19

Structure (SMILES): CSCC[C@H](NC(=O)[C@@H]1CCCN1C(=O)[C@H](CCCCN)NC(=O)[C@H](Cc1ccccc1)NC(=O)[C@H](CO)NC(=O)[C@H](Cc1ccc(O)cc1)NC(=O)CCCCCNC(=O)[C@@H](N)CCCCN)C(=O)N1CCC[C@H]1C(=O)N[C@@H](CC(C)C)C(=O)N[C@H](C)C(=O)N[C@@H](CCCN=C(N)N)C(=O)O [listing 1 of 2 here]
- Potency [8]: 14%
- Mean log concentration ratio [23]: 1.93
- pD2 [11]: 7.14
- Mean log concentration ratio [12]: 0.84
- C5a max [24]: 145%
- Selectivity [25]: 59
- pD2 [26]: 5.37
- Potency [27]: 1.2%

- EC50 [28]: 4.3 µM
- EC50 [9]: 0.09 µM
Structure (SMILES): CSCC[C@H](NC(=O)[C@@H]1CCCN1C(=O)[C@H](CCCCN)NC(=O)[C@H](Cc1ccccc1)NC(=O)[C@H](CO)NC(=O)[C@H](Cc1ccc(O)cc1)NC(=O)CCCCCNC(=O)[C@@H](N)CCCCN)C(=O)N1CCC[C@H]1C(=O)N[C@@H](CC(C)C)C(=O)N[C@H](C)C(=O)N[C@@H](CCCN=C(N)N)C(=O)O [listing 2 of 2 here]

Structure (SMILES): CSCC[C@H](NC(=O)[C@@H]1CCCN1C(=O)[C@H](CCCCN)NC(=O)[C@H](Cc1ccccc1)NC(=O)[C@H](CO)NC(=O)[C@H](Cc1ccc(O)cc1)NC(C)=O)C(=O)N1CCC[C@H]1C(=O)N[C@@H](CC(C)C)C(=O)N[C@H](C)C(=O)N[C@@H](CCCN=C(N)N)C(=O)O
- C5a max [29]: 148%
- Potency [8]: 9.6%
- Mean log concentration ratio [30]: 2.44
- pD2 [11]: 6.98
- Mean log concentration ratio [12]: 0.74
- pD2 [31]: 5.03
- Selectivity [32]: 89
- Potency [33]: 0.4%

From ChEMBL document CHEMBL1129970, “Biologically active conformer of the effector region of human C5a and modulatory effects of N-terminal receptor binding determinants on activity” (J Med Chem, 1997)
